According to the EternaBench riboswitch data:

Test system: MS2 coat protein
Test: apparent Kd, MS2 coat protein; higher = weaker binding; RNA-MaP array; FMN 200 µM where present
Method in brief: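 Binding was read on Illumina sequencing-chip clusters where stalled E. coli RNA polymerase had transcribed each design. A titration of SNAP-549-labelled MS2 coat protein began at 0.7 or 1.5 nM and doubled to 3 µM, once without ligand and once with constant ligand, in 100 mM Tris-HCl pH 7.5, 80 mM KCl, 4 mM MgCl2, BSA, DTT, yeast tRNA and Tween-20. The apparent Kd is the median of filtered per-cluster binding-curve fits, based on green signal normalised to red-channel RNA signal and control-cluster median Fmax.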

[1] = designed as: OFF switch for flavin mononucleotide, no ligand
[2] = ligand present: flavin mononucleotide, designed as: OFF switch for flavin mononucleotide
[3] = designed as: ON switch for flavin mononucleotide, no ligand
[4] = ligand present: flavin mononucleotide, designed as: ON switch for flavin mononucleotide

Sequence | apparent Kd [1] | apparent Kd [2] | apparent Kd [3] | apparent Kd [4]
GGAUAGGACAGAGGAUAUACGUGCAAGAGAUACUAGCAAAAUUUCCUCACAUGAGGAUCACCCAUGUAGAAGGCUGUCCUAUCG | 57.4 nM | 331 nM |  | 
GGUGUACAUGAGGAUCACCCAUGUCGACCGCUCACAGGAUAUUUAAUACAAACUGGUAGCGGAGAAGGGUGAGGAA |  |  | 295 nM | 312 nM
ACAUGAGGAUCACCCAUGUAUACAUAGGAUAUUGAGGAUCAGGGAUGUUUUACAGGAUAUGUCUACAAGAAGGAUGCAAGUAAA |  |  | 35.6 nM | 30 nM
UAUUUUAACUAAGGAUAUCUAUAUUAUGUUGAAACAUGAGGAUCACCCAUGUUCAUGAUAUUAUAGGAGAAGGUAGAUGAAUAA |  |  | 6.59 nM | 5.44 nM
UUUAAUUAGUAAGGAUAUACUAGUGAUUAACUUGUAGAAGGUACAGUCUUAUGUAUAACAAAUUAACAUGAGGAUCACCCAUGU |  |  | 9.54 nM | 8.3 nM
UUACUCAUGUAAGGAUAUGCAGCCGUUUCGGUUGCAGAAGGUACUAUAAUACAUGAGGAUCACCCAUGUCUUUUUAAUUUUUAC |  |  | 67.9 nM | 31.2 nM
UGUCGGAGCAGAGGAUAUUACAUGAGGAUCACCCAUGUAUGAACCAAUAGCUGGAACCAGCAAUGUAAGAAGGCUGCUCCGACA | 14.2 nM | 160 nM |  | 
AUAUUGUGAGGAUAUGAACUUAGUAUCGAAAGAUACUAACUUCAGAAGGCACAUGAGGAUCACCCAUGUUUCUC | 72.3 nM | 689 nM |  | 
GCACAUGAGGAUCACCCAUGUGGUCCAGAAGGCCAGAGGAUCUGCUUUUAGCAGGUCCCUCAAAUGGAGGAUAUGGAGGGUUCU |  |  | 261 nM | 44.7 nM
GAUACACAUGAGGAUCACCCAUGUGAGGAUAUGCGUACGUUGUCCGUAGGCGACGUGCGCAGAAGGCGCGAGGU | 41.4 nM | 36.2 nM |  | 
AAUCUGUAGCAGAAGGUCAUUUUUAUAAAUAAGCUGGUGACAUGAGGAUCACCCAUGUAAAGGUUGAAGGAUAUGCAUUCUAUU | 90.5 nM | 343 nM |  | 
CCGGAAACGGGUAGCUGUACAUGAGGAUCACCCAUGUGAUCAUAGGAUAUGGAACCUAAUUGGUUCCAGAAGGAUGUCAGCUAC |  |  | 237 nM | 598 nM
AGCAGACGAGGAUAUAGAUUUGUUAACAUGAGGAUCACCCAUGUGAUCGAUUUUUCAUAUUUAGAAGGUGUCUGCU | 83.3 nM | 392 nM |  | 
UUUGCAUUCCGAGGAUAUUCAUUUAUUGUCUUCACAUGAGGAUCACCCAUGUGGCGCUUGCGCCGGGAGAAGGCGGUUUGCUUU |  |  | 21.7 nM | 24.9 nM
GCAUACAUUCGAGGAUAUCGGUGAACAAAUUAACGAGAAGGCGAUAGAAUGUUUCAUCUUAUGAACAUGAGGAUCACCCAUGUA |  |  | 39.3 nM | 27.9 nM
AUUAUGCAGCAGGAUAUCGAUCCGCGGUAUGAUCGAGAAGGGCUGACAUGAGGAUCACCCAUGUGCGUCCUAGG | 39.8 nM | 147 nM |  | 
UAACAAAUUGUCAGGAUAUCAUUCCCGGCCCAGAGUGAGAAGGGACAUGAGGAUCACCCAUGUAUGAUUCUCAC | 16.1 nM | 15.3 nM |  | 
AGUGGGUGUGAUAAAUAGUGGAAGUAGGAUAUGGGCUUACAUGAGGAUCACCCAUGUAUACAGCGCCAGAAGGACUGGACUGUA |  |  | 75.3 nM | 34.6 nM
UACAUCUCGUAAGGAUAUACACGAGAUUCAAGUGUAGAAGGUACUAACAUGAGGAUCACCCAUGUAUACAUGGAUAAUAGAUAU |  |  | 91.6 nM | 59.7 nM
UGUCGGAGCAGAGGAUAUUACAUGAGGAUCACCCAUGUAUGAACCAAUAGCUGGAAACAGCAAUGUCAGAAGGCUGCUCCGACA | 5 nM | 5.06 nM |  | 
AUAAUGAGUCAAGGAUAUCCGAGCUGAAUGCUAGGAGAAGGUGACAUGAGGAUCACCCAUGUCUCUCCGAGCAUGGUAUUCUCA | 28.6 nM | 33.6 nM |  | 
CUCUUGGCAGGAUAUGCAAUUUUAGACAUGAGGAUCACCCAUGUGAUCAUUCCAUAUUAUGCAGAAGGGCCUAAAC | 48.2 nM | 320 nM |  | 
UUAUUAAGUGUGAGGAUAUGCUGGUCCUUGGAUCAGCAGAAGGCACAUGAGGAUCACCCAUGUACAAUAUUUUA | 39 nM | 230 nM |  | 
AAUUUAAUACAUGAGGAUCACCCAUGUAAAUUAAUUAAGAUCUAGGAUAUCAGCUCGAUUAGAGCUGAGAAGGAGAUCACAUGU |  |  | 16.6 nM | 13.2 nM
GUAGCAACAUGAGGAUCACCCAUGUAGGAUAUCGCUAUUGUAAUCAUGAAACAUGAUUACAAUAGCGAGAAGGACAUUGGCUAC | 7.06 nM | 10.8 nM |  | 
CUAUGAGCGAUAGGAUAUACUGAGAUUGAGUGGGUAGAAGGAUCGAUAGUGUAGAAGACAUGAGGAUCACCCAUGUUACGGGUU |  |  | 892 nM | 290 nM
GGAUACAUCGGAGGAUAUCAUGUAAAUACAUGAGGAUCACCCAUGUCGAUGGAGACAUCGGAGAUUGAGAAGGCCGAUGUACCG |  |  | 164 nM | 8.95 nM
UAAAUGUGAGGAUAUCAGGUGUGCUAGCAUACUGGUACAUCUGAGAAGGCACAUGAGGAUCACCCAUGUUCCUU | 16.8 nM | 52.4 nM |  | 

Sequence | apparent Kd [1] | apparent Kd [2] | apparent Kd [3] | apparent Kd [4]
UGGUAGUAGGGAGGAUAUGGGAAGAUACAUGAGGAUCACCCAUGUUUAAGAAUGCCGAGAGGCAACUAGAAGGCCCUAGUACCU |  |  | 324 nM | 23.7 nM
AAGAAACAUGAGGAUCACCCAUGUCGAGAGAGACGAGGAUAUCUGAAUCGAUUAGAUUACGGAGAAGGCGUGAAAA |  |  | 29.4 nM | 23.4 nM
UAUAAUAUUAUAGGAUAUGGAUACGAUACGUAUCCAGAAGGGUGAUUAUAAUAUAAUCUAUACAUGAGGAUCACCCAUGUUUAU |  |  | 228 nM | 98 nM
UUCUGUGUGUGCUAGGGCUGCACAUGAGGAUCACCCAUGUACAGAAGGUGGACACGCACUGUGGCCAAGGAUAUGUAACAUGUU | 11.2 nM | 36.2 nM |  | 
AAAAAUGGAGGAUAUACAUGAGGAUCACCCAUGUGUGACUAUACUAUGCGCUCUUCAGGUAGAAGGCCAAAAAA | 28.4 nM | 39.4 nM |  | 
UUUAUGAAGCUUCGUCAAUACAGUUAGGAUAUGAGAGACAUGAGGAUCACCCAUGUGCAUGUUGAUUAGAAGGAACAAUUAUCU | 15.6 nM | 14.6 nM |  | 
UUAAUGAUGUAAGGAUAUACAUGAGGAUUUCUCGUAGAAGGUACAAGACAUGAGGAUCACCCAUGUGUCGCUCCGUAGAGCGUA |  |  | 288 nM | 302 nM
ACAUUGCUAGGAUAUCGCGGUAAGGACAUGAGGAUCACCCAUGUGGUGCCGUGGGAGGCCCGAGAAGGAGCGACCU | 23.1 nM | 25.9 nM |  | 
UUUACAUGAGGAUCACCCAUGUCUGUCACCCAUGUGUGCAAUCAGGAUAUGAUAUCAAUAAUAAAUUAGAAGGGAUAACAUGAG |  |  | 73.5 nM | 100 nM
AAAUUCCUCACAGGAUAUCCUACAUGAGGAUCACCCAUGUACUAACUGAGCAAAUUGCAACAAAAGGAGAAGGGUGAGGUGAAG |  |  | 36.3 nM | 4.25 nM
CUUUCGUGAGGAUAUCAGUAGUAAAAAUAUAAAAUUACUACUGAGAAGGCACAUGAGGAUCACCCAUGUUCCUC | 26 nM | 150 nM |  | 
GCAGACGUGGUGAGGAUAUGCUCUACCUCGGUAGAGCAGAAGGCACAUGAGGAUCACCCAUGUGACUCCUCAUC | 18.6 nM | 19.2 nM |  | 
ACGUUACAUGAGGAUCACCCAUGUGAGGAUAUGGUGCGGUAGUGUCCUGUCGCGUACUCCAGAAGGCGCGGGUG | 204 nM | 147 nM |  | 
AUCAGCUCGUCAGGAUAUACGUCACUGCCUCAGCAGUGUGGUAAGAUCACAUGAGGAUCACCCAUGUAGAAGGGACGAGCUGAU | 15.5 nM | 299 nM |  | 
GCUAUUGGCUAAGGAUAUGGAUACAUGAGGAUCACCCAUGUAUUUUUUGUGAUCAUAUAAAUGAUCCAGAAGGUAGCUGUUAGC | 21.9 nM | 62.1 nM |  | 
UCAUGAUAUGUAGGAUAUCACAAUAAUUGAUUAAUAUAUGAAUAUAGAAUUUGAGAAGGACAUUUACAUGAGGAUCACCCAUGU | 14.8 nM | 12.3 nM |  | 
CUUUUUUGAGGAUAUUAGUAGUAAAUAAAUAAAAUUACUACUGAGAAGGCACAUGAGGAUCACCCAUGUUCCUC | 16.3 nM | 26.9 nM |  | 
AUUAGCUCGUCAGGAUAUACGUCACUGCGUCAGCAGUGUGGUAAGAUCACAUGAGGAUCACCCAUGUAGAAGGGACGAGCUGAU | 13 nM | 289 nM |  | 
CAUUUGUGAGGAUAUCAGGUGUGCUAGCGUACUGGUACAUCUGAGAAGGCACAUGAGGAUCACCCAUGUUUCUU |  | 43.3 nM |  | 
AAUUGACACGUAGGAUAUCGCUUUAAUUUAACACGAGAAGGACGUACAUGAGGAUCACCCAUGUUAAAUGGUGUAGAUUAAUUG | 167 nM | 382 nM |  | 
CAGCAAUGUAAGAAGGUAUUUAUUAUUAUAUUAUAAGGAUAUUACAUGAGGAUCACCCAUGUAUGAACCAAUAGCUGAAUUAUA | 6.1 nM | 5.88 nM |  | 
AUACGGGCUAACAUGAGGAUCACCCAUGUGUUAUACUUAAUAUAGGAUAUGUUUAUACUUUUUGGGCAGAAGGAUGGCCCGUAU |  |  | 53.5 nM | 44.9 nM
CCCGCUGGAGGAUAUGCACUACGUGUGUUUUCUUUUGAGGCACAUGAGGAUCACCCAUGUAGAAGGCCACGCGG | 97.6 nM | 430 nM |  | 
UAUGGUAAAGUCAGGAUAUACGUACAUCAUUCUAGGUAGAAGGGACAUGAGGAUCACCCAUGUAUGGUAGUGUU | 62.2 nM | 67.6 nM |  | 
CGGGUAUAUCGAGGAUAUAAGUCUAGGACAUGAGGAUCACCCAUGUAUGUCUUAGAAGGCGAUAUACCCAGCCUGUUACAGGCA |  |  | 31 nM | 6.37 nM
UAAAUUAACAAGAAGGCUAACAUGAGGAUCACCCAUGUUGUACAUGGAUAUAGAGGAUAUUGCUAAUUAUUAUUUAUCAUAAUU | 23.6 nM | 18.3 nM |  | 
GUGCGGUGAGGAUAUACGUAGGUACAGAUCUGUGUGUUCCUACAUGAGGAUCACCCAUGUAGAAGGCAUGGCAC | 49.6 nM | 136 nM |  | 
